Molecules are shown by their SMILES. Structures can show the parent of a compound that is named as a salt. Activity calls are given as the source filed them. The calls are words filed in the database; no cut-off is given here.

Results on 18 molecules are retold here after ChEMBL document CHEMBL1255510, “Discovery of a class of calcium sensing receptor positive allosteric modulators; 1-(benzothiazol-2-yl)-1-phenylethanols” (Bioorg Med Chem Lett, 2010).

In data set [1] the target is T1, Extracellular calcium-sensing receptor (Homo sapiens) (UniProt P41180).
T1 sequence (whole entry): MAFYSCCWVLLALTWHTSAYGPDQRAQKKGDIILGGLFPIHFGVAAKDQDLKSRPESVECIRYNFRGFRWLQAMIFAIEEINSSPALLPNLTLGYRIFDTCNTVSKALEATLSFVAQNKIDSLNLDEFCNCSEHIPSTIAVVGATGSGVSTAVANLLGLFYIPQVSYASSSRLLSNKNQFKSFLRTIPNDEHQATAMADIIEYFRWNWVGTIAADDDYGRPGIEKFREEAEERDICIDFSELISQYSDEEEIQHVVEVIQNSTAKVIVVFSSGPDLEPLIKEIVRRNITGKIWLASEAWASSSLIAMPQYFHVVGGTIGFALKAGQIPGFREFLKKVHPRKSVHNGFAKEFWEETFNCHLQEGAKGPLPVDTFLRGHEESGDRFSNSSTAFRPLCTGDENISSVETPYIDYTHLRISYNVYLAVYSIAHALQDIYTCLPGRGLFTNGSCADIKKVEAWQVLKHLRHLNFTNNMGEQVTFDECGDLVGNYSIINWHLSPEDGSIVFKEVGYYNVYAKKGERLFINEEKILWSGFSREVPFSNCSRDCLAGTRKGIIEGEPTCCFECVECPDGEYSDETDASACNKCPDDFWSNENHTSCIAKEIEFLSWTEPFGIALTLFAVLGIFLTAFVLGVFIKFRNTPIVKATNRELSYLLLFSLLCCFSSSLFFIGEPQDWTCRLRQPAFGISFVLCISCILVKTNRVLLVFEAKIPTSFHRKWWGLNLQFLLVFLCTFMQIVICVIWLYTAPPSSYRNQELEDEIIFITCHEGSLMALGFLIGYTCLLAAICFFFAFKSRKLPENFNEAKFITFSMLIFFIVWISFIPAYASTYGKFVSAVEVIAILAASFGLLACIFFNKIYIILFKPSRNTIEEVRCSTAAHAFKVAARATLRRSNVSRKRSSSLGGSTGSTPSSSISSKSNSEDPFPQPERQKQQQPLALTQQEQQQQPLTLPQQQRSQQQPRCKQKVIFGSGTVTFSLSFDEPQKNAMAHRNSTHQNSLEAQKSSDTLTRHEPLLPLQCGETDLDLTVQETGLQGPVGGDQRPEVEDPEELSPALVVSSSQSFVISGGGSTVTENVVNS
Briefly: Positive allosteric modulation of calcium sensing receptor by phosphatidyl inositol hydrolysis assay. In kind it is functional.

In data set [2] the target is T1, Extracellular calcium-sensing receptor (Homo sapiens). The experiment in a line: Positive allosteric modulation of calcium sensing receptor by cell based assay relative to control. It is filed as functional. In short, it runs like this: (§1)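 R-SAT cell-based functional assay; cells kept in DMEM with 0.8 mM MgCl2 and 1.6 mM CaCl2 to raise sensitivity. Means of at least three independent experiments, standard deviation reported.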

Data set [3] concerns the target T2, Extracellular calcium-sensing receptor (Homo sapiens, UniProt P41180).
T2 sequence (P41180 whole entry): T1 sequence (whole entry)
The experiment in a line: Positive allosteric modulation of calcium sensing receptor by cell based assay. In kind it is functional. In short, it runs like this: as §1

For data set [4], the target named is T3, Parathyroid hormone/parathyroid hormone-related peptide receptor (Homo sapiens) (UniProt Q03431).
T3 sequence (whole entry): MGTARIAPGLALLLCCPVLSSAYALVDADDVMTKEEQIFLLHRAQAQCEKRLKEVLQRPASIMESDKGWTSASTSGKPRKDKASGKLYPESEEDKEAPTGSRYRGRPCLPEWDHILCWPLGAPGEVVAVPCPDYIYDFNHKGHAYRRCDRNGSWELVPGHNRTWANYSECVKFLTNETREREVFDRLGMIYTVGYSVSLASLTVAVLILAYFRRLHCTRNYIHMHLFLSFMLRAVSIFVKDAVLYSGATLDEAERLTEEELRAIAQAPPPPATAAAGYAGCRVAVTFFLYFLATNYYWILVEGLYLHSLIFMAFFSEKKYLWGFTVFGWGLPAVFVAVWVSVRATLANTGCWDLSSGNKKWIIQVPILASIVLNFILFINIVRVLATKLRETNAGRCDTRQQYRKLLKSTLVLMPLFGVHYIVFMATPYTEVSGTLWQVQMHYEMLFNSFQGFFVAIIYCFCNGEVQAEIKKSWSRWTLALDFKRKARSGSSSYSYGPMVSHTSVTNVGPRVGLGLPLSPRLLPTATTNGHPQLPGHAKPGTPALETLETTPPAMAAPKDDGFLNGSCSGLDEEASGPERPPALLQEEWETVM
Briefly: Activation of human PTH1 receptor.

The next data set deals with Rattus norvegicus. The experiment in a line: Reduction of parathyroid hormone level in Sprague-Dawley rat at up to 10 mg/kg, sc after 1 hr by ELISA. It is filed as functional, organism-based. More on the design: dose 10 mg/kg. The essentials: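 Male Sprague–Dawley rats dosed subcutaneously; blood sampled 1 h post-dose and plasma PTH measured by ELISA.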
Background: ELISA stands for enzyme-linked immunosorbent assay.

Another data set is filed under the species Homo sapiens. The experiment in a line: Activation of human GABAB receptor.
The nature of data set [5]: Intrinsic clearance in human liver microsomes. It is filed as ADME, Microsome. On the technique in general: Liver microsomes are a subcellular fraction often used to study metabolism.
Data set [6] addresses T1, Extracellular calcium-sensing receptor (Homo sapiens). Briefly: Positive allosteric modulation of calcium sensing receptor at 10 nM by cell based assay. In kind it is functional.
The target is the same in data set [7]. The experiment in a line: Positive allosteric modulation of calcium sensing receptor at 10 nM by cell based assay relative to control. It is filed as functional.

For the molecule `Cc1ccc([C@@](C)(O)c2nc3ccccc3s2)c(C)c1`, in data set [1], the result was Active. Also, the Efficacy in [2] came out at 79%. The EC50 in data set [3] is 79.4 nM.
For `Cc1ccc([C@](C)(O)c2nc3ccccc3s2)c(C)c1`, in that order: “Active”, 83% and 10 nM.
For the molecule `CC(O)(c1ccc(Cl)c(Cl)c1)c1nc2ccccc2s1` (stereo not given), the Efficacy in [2] stood at 62%. The EC50 in [3] is 100 nM.
Turning to `Cc1ccc(C(C)(O)c2nc3ccccc3s2)c(C)c1` (stereo not given), the outcome (in data set [4]; in the data set filed under Homo sapiens) was inactive. Besides, the outcome (in data set [1]; in the data set with Rattus norvegicus) was Active. Also, the Efficacy in data set [2] amounted to 91%. Also, in [3], the EC50 was 25.1 nM. In data set [5], this molecule yielded a microsomal CLint of 396 µL/min/mg.
Consider `Cc1ccccc1C(C)(O)c1nc2ccccc2s1` (stereo not given), for which the Efficacy in data set [2] is 72%. Also, the EC50 in data set [3] was 251 nM.
In the case of `CC(O)(c1nc2ccccc2s1)c1ccc(Cl)cc1Cl` (stereo not given), the Efficacy in data set [2] was 82%. The EC50 in [3] was 100 nM. In data set [5], the microsomal CLint turned out to be 66 µL/min/mg.
As to `CC(O)(c1ccc2ccccc2c1)c1nc2ccccc2s1` (stereo not given), the Efficacy in [2] came out at 53%. Moreover, the EC50 in [3] is 631 nM.
For `COc1ccccc1C(C)(O)c1nc2ccccc2s1` (stereo not given), in that order: 26% and 3980 nM.
In the case of `OC(c1ccccc1)(c1ccc(Cl)c(Cl)c1)c1nc2ccccc2s1` (stereo not given), the result in data set [6] and in [7] was inactive.
As to `Cc1cc(Cl)ccc1C(C)(O)c1nc2ccccc2s1` (stereo not given), the Efficacy in [2] was 94%. Further, the EC50 in [3] was 31.6 nM.
On the same counts, the results for `Cc1cc(C)c2c(c1)C(O)(c1nc3ccccc3s1)CCC2` (stereo not given) are 81% and 316 nM.
On to `CC(O)(c1ccc(Cl)cc1)c1nc2ccccc2s1` (stereo not given), for which the Efficacy in data set [2] worked out at 68%. Further, the EC50 in data set [3] is 398 nM. In addition, in data set [5], the microsomal CLint is over 200 µL/min/mg.
Consider `Cc1ccc(C(O)(c2nc3ccccc3s2)C2CC2)c(C)c1` (stereo not given), for which the Efficacy in data set [2] worked out at 76%. In [3], the EC50 was 200 nM.
`Cc1ccc(C(O)c2nc3ccccc3s2)c(C)c1` (stereo not given): the result in [6] and in [7] was inactive.
Turning to `C=C(c1nc2ccccc2s1)c1ccc(C)cc1C`, the result in [6] and in [7] was inactive.
Take `C[C@@H](NCCCc1cccc(C(F)(F)F)c1)c1cccc2ccccc12` [CINACALCET HYDROCHLORIDE]: the Efficacy in data set [2] stood at 115%. Besides, the EC50 in [3] is 20 nM.
For `Cc1cc(C(C)(O)c2nc3ccccc3s2)ccc1F` (stereo not given), in that order: 62% and 158 nM.
For `Cc1ccc(C(C)c2nc3ccccc3s2)c(C)c1` (stereo not given), in that order: 88% and 2510 nM.

By EC50 is commonly meant the concentration at which the effect is half-maximal. Usually microsomal CLint stands for the rate of metabolic loss divided by the concentration.
